Laboratory results reported in ChEMBL document CHEMBL3259597 (J Med Chem, 2014).

How the values were obtained:
[1] = Lipophilicity, log D of the compound by octanol/buffer shake flask method; format: physicochemical
[2] = Intrinsic clearance in human liver microsomes; format: ADME; settings: read-out: CLH
[3] = Oral bioavailability in rat at 5 mg/kg; format: ADME, organism-based; settings: in vivo
Outline: (§1)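 Rat pharmacokinetics after a single IV dose of 1 mg/kg and an oral dose of 5 mg/kg. Reported parameters are AUC, t1/2, clearance, Vss and oral bioavailability.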

[4] = Half life in rat at 1 mg/kg, iv; format: ADME, organism-based; parameters: dose 1 mg/kg, route intravenous; settings: in vivo; outline: as §1
[5] = Clearance in rat at 1 mg/kg, iv; format: ADME, organism-based; parameters: dose 1 mg/kg, route intravenous; settings: in vivo; outline: as §1
[6] = AUC in Sprague-Dawley rat at 30 mg/kg, po; format: ADME, organism-based; parameters: dose 30 mg/kg, route oral; settings: plasma
Outline: (§2)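 Male Sprague-Dawley rats, about 11 weeks old (300−400 g), singly housed with chow and water ad libitum. […] Urine was collected overnight predose and at 0−2, 2−4 and 4−7 h postdose for Na+ and K+, normalised to creatinine. Plasma drug was measured by LC-MS.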

[7] = AUC in rat at 1 mg/kg, iv; format: ADME, organism-based; parameters: dose 1 mg/kg, route intravenous; settings: plasma; outline: as §1
[8] = AUC in Sprague-Dawley rat at 10 mg/kg, po; format: ADME, organism-based; parameters: dose 10 mg/kg, route oral; settings: plasma; outline: as §2
[9] = Volume of distribution at steady state in rat at 1 mg/kg, iv; format: ADME, organism-based; parameters: dose 1 mg/kg, route intravenous; settings: in vivo, read-out: Vdss; outline: as §1
[10] = AUC in Sprague-Dawley rat at 3 mg/kg, po; format: ADME, organism-based; parameters: dose 3 mg/kg, route oral; settings: plasma; outline: as §2
[11] = AUC in rat at 5 mg/kg, po; format: ADME, organism-based; parameters: dose 5 mg/kg, route oral; settings: plasma; outline: as §1

SMILES | logD [1] | also measured
COc1nc(C2=NN(c3ccc(C#N)c(C)n3)[C@@H](C3CCCC3)C2)ccc1C(=O)NS(C)(=O)=O | 1.9 | –
N#Cc1ccc(N2N=C3c4ccc(C(=O)O)cc4CC[C@@H]3[C@@H]2C2CCCC2)cc1Cl [PF-03882845] | 3.5 | –
CCOc1nc(C2=NN(c3ccc(C#N)c(C)c3)[C@@H](C3CCCC3)C2)ccc1C(=O)O | 3 | –
COc1nc(C2=NN(c3ccc(C#N)c(C)c3)[C@@H](C3CCCC3)C2)ccc1C(=O)O | 2.2 | microsomal CLint [2]: < 14 µL/min/mg; bioavailability [3]: 54%; half-life [4]: 2.3 h; clearance [5]: 33 mL/min/kg; AUC [6]: 33600 ng·h/mL; AUC [7]: 494 ng·h/mL; AUC [8]: 9240 ng·h/mL; Vd [9]: 3.1 L/kg; AUC [10]: 1170 ng·h/mL; AUC [11]: 1320 ng·h/mL
COc1nc(C2=NN(c3ccc(C#N)c(C)n3)[C@@H](C(C)C)C2)ccc1C(=O)O | 1.6 | –
COc1cc(C2=NN(c3ccc(C#N)c(Cl)c3)[C@@H](C3CCCC3)C2)ccc1C(=O)O | 2.1 | –
COc1nc(C2=NN(c3ccc(C#N)c(C)c3)[C@H](C3CCCC3)C2)ccc1C(=O)O | 2.2 | –
COc1cc(C2=NN(c3ccc(C#N)c(C)n3)[C@@H](C3CCCC3)C2)ccc1C(=O)O | 1.7 | –
COc1nc(C2=NN(c3ccc(C#N)c(Cl)c3)[C@@H](C3CCCC3)C2)ccc1C(=O)O | 2.3 | –
COc1nc(C2=NN(c3ccc(C#N)c(C)c3)[C@@H](C3CCCC3)C2)ccc1C(=O)Nc1nnn[nH]1 | 3.2 | –
CNC(=O)c1ccc(C2=NN(c3ccc(C#N)c(C)n3)[C@@H](C3CCCC3)C2)nc1OC | 3.2 | –
Cc1nc(N2N=C(c3ccc(C(=O)O)cc3)C[C@@H]2C2CCCC2)ccc1C#N | 2.6 | –
CCOc1cc(C2=NN(c3ccc(C#N)c(C)c3)[C@@H](C3CCCC3)C2)ccc1C(=O)O | 2.7 | –
COc1nc(C2=NN(c3ccc(C#N)c(C)c3)[C@@H](C3CCCC3)C2)ccc1C(=O)N(C)C | 3.5 | –
COc1cc(C2=NN(c3ccc(C#N)c(C)c3)[C@@H](C3CCCC3)C2)ccc1C(=O)O | 2.2 | –
COc1nc(C2=NN(c3ccc(C#N)c(C)c3)[C@@H](C3CCCC3)C2)ccc1C(=O)NS(C)(=O)=O | 2.3 | microsomal CLint [2]: 175 µL/min/mg
COc1nc(C2=NN(c3ccc(C#N)c(C)n3)[C@@H](C3CCCC3)C2)ccc1C(N)=O | 3.4 | –
COc1nc(C2=NN(c3ccc(C#N)c(C)c3)[C@@H](C3CCCC3)C2)ccc1C(N)=O | 3.8 | –
COc1nc(C2=NN(c3ccc(C#N)c(C)n3)[C@@H](C3CCCC3)C2)ccc1C(=O)N(C)C | 4.1 | –
COc1nc(C2=NN(c3ccc(C#N)c(C)n3)[C@@H](C3CCCC3)C2)ccc1C(=O)O | 2 | –
CNC(=O)c1ccc(C2=NN(c3ccc(C#N)c(C)c3)[C@@H](C3CCCC3)C2)nc1OC | 4.4 | –
CCOc1cc(C2=NN(c3ccc(C#N)c(Cl)c3)[C@@H](C3CCCC3)C2)ccc1C(=O)O | 2.6 | –
